Measurements of several laboratories.
Compare with care: the assays were run in different laboratories.
Target: Histamine H3 receptor (HRH3, Homo sapiens, UniProt Q9Y5N1)

| Compound | read-out | technique | tested at | inhibition |
| --- | --- | --- | --- | --- |
| CN(CCN1CCC(OC(=O)Nc2ccccc2-c2ccccc2)CC1)C(=O)c1ccc(CN2CCC(C(N)=O)CC2)cc1 | ligand displacement | radioligand | 1 µM | 72% |
| Cc1c(N2CCNCC2)nc2ccc(Br)cc2c1C(=O)NC[C@H](CCC(=O)O)c1ccccc1Cl | ligand displacement |  | 10 µM | 16.9% |
| c1ccc(C(NCCNC(c2ccccc2)c2ccccc2)c2ccccc2)cc1 | cell-free assay |  | 10 µM | 1% |
| O=C(Nc1cccnn1)N1CCN([C@@H]2CCOc3cc(C(F)(F)F)ccc32)CC1 | cell-free assay |  | 20 µM | 11% |
| CC(C)N1CCC[C@H]1CNC(=O)c1cn(C2CCCC2)c(=O)c2c1c1ccccc1n2C | ligand displacement | radioligand | 10 µM | 26% |
| C[C@H](C(=O)N[C@H]1COc2ccccc2[C@@H]1S(C)(=O)=O)c1ccc(F)cc1 | cell-free assay |  | 10 µM | 1% |
| COCc1c(-c2cc3cc(C)cc(OC)c3s2)c2c(N)ncnn2c1CN1CCNC(=O)C1 | ligand displacement | radioligand | 10 µM | -8% |
| N#CC1(c2ccccn2)CCN(Cc2cc(C(=O)O)c(=O)n3ccccc23)CC1 | cell-free assay |  | 10 µM | 4.08% |
